From ChEMBL document CHEMBL2417423, “Synthesis and antifungal activities of miltefosine analogs” (Bioorg Med Chem Lett, 2013)
In brackets after ≈: the same amount, converted by molar mass. Activity calls are given as the source filed them. The calls are words filed in the database; no cut-off is given here.

Columns and labels:
HepG2 = test: Cytotoxicity against human HepG2 cells after 48 hrs by neutral red; assay type: cell-based; conditions: HepG2, 48 h
[1] = Cytotoxicity against pig LLC-PK11 cells after 48 hrs by neutral red; assay type: cell-based; conditions: Sus scrofa, LLC-PK11, 48 h
Vero = test: Cytotoxicity against african green monkey Vero cells after 48 hrs by neutral red; assay type: cell-based; conditions: Chlorocebus sabaeus
Cryptococcus neoformans [2] = test: Antifungal activity against Cryptococcus neoformans ATCC 90113 at 20 ug/ml after 72 hrs; assay type: functional, organism-based
Pichia kudriavzevii [3] = test: Antifungal activity against Candida krusei ATCC 6258 at 20 ug/ml after 48 hrs; assay type: functional, organism-based
Candida albicans [4] = test: Antifungal activity against Candida albicans ATCC 90028 at 20 ug/ml after 48 hrs; assay type: functional, organism-based
Aspergillus fumigatus [5] = test: Antifungal activity against Aspergillus fumigatus ATCC 90906 after 48 hrs; assay type: functional; conditions: ATCC 90906, 48 h
How it was run: (§1)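 MIC is the lowest concentration with no detectable growth. MFC: 5 μL from each clear well moved to agar at 35°C, 48 h for Candida spp. and A. fumigatus, 72 h for C. neoformans; lowest concentration that kills. Values are means of three independent experiments (two for one analog).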

Nakaseomyces glabratus [6] = test: Antifungal activity against Candida glabrata ATCC 90030 after 48 hrs; assay type: functional; conditions: ATCC 90030, 48 h; how it was run: as §1
Cryptococcus neoformans [7] = test: Antifungal activity against Cryptococcus neoformans ATCC 90113 at 20 ug/ml after 72 hrs by spectrophotometry; assay type: functional, organism-based
Candida albicans [8] = test: Antifungal activity against Candida albicans ATCC 90028 at 20 ug/ml after 48 hrs by spectrophotometry; assay type: functional, organism-based
Pichia kudriavzevii [9] = test: Antifungal activity against Candida krusei ATCC 6258 at 20 ug/ml after 48 hrs by spectrophotometry; assay type: functional, organism-based
Aspergillus fumigatus [10] = test: Antifungal activity against Aspergillus fumigatus ATCC 90906 after 48 hrs by spectrophotometry; assay type: functional; conditions: ATCC 90906, 48 h; how it was run: as §1
Nakaseomyces glabratus [11] = test: Antifungal activity against Candida glabrata ATCC 90030 after 48 hrs by spectrophotometry; assay type: functional; conditions: ATCC 90030, 48 h; how it was run: as §1
Candida albicans [12] = test: Antifungal activity against Candida albicans SC5314 infected in CD-1 mouse assessed as host survival at 5 mg/kg, ip administered 4, 24, 48, 72, and 96 hrs post inoculation measured up to 8 days relative to control; assay type: functional, organism-based; design: dose 5 mg/kg
Cryptococcus neoformans [13] = test: Antifungal activity against Cryptococcus neoformans ATCC 90113 after 72 hrs; assay type: functional; conditions: ATCC 90113, 72 h; how it was run: as §1
Pichia kudriavzevii [14] = test: Antifungal activity against Candida krusei ATCC 6258 after 48 hrs; assay type: functional; conditions: ATCC 6258, 48 h; how it was run: as §1
Candida albicans [15] = test: Antifungal activity against Candida albicans ATCC 90028 after 48 hrs; assay type: functional; conditions: ATCC 90028, 48 h; how it was run: as §1
Cryptococcus neoformans [16] = test: Antifungal activity against Cryptococcus neoformans ATCC 90113 after 72 hrs by spectrophotometry; assay type: functional; conditions: ATCC 90113, 72 h; how it was run: as §1
Pichia kudriavzevii [17] = test: Antifungal activity against Candida krusei ATCC 6258 after 48 hrs by spectrophotometry; assay type: functional; conditions: ATCC 6258, 48 h; how it was run: as §1
Candida albicans [18] = test: Antifungal activity against Candida albicans ATCC 90028 after 48 hrs by spectrophotometry; assay type: functional; conditions: ATCC 90028, 48 h; how it was run: as §1
Leishmania donovani = test: Antileishmanial activity against Leishmania donovani in ip dosed mouse model of leishamniasis; assay type: functional
Aspergillus fumigatus [19] = test: Antifungal activity against Aspergillus fumigatus ATCC 90906 at 20 ug/ml after 48 hrs; assay type: functional, organism-based
Aspergillus fumigatus [20] = test: Antifungal activity against Aspergillus fumigatus ATCC 90906 at 20 ug/ml after 48 hrs by spectrophotometry; assay type: functional, organism-based

Compound | IC50 (HepG2) | IC50 [1] | IC50 (Vero) | Activity (Cryptococcus neoformans [2]) | Activity (Pichia kudriavzevii [3]) | Activity (Candida albicans [4]) | MFC (Aspergillus fumigatus [5]) | MFC (Nakaseomyces glabratus [6]) | Activity (Cryptococcus neoformans [7]) | Activity (Candida albicans [8]) | Activity (Pichia kudriavzevii [9]) | MIC (Aspergillus fumigatus [10]) | MIC (Nakaseomyces glabratus [11]) | MFC (Cryptococcus neoformans [13]) | MFC (Pichia kudriavzevii [14]) | MFC (Candida albicans [15]) | MIC (Cryptococcus neoformans [16]) | MIC (Pichia kudriavzevii [17]) | MIC (Candida albicans [18]) | also measured
CCCCCCCCCCCCCCCCOP(=O)([O-])OCC[N+](C)(C)Cc1ccc(Br)cc1 | 21.3 µg/mL (≈ 37.9 µM) | 5.5 µg/mL (≈ 9.78 µM) | > 25 µg/mL | inactive | inactive | inactive | 20 µg/mL (≈ 35.6 µM) | 10.8 µg/mL (≈ 19.2 µM) | inactive | inactive | inactive | 20 µg/mL (≈ 35.6 µM) | 10.8 µg/mL (≈ 19.2 µM) |  |  |  |  |  |  | 
CCCCCCCCCCCCCCCCOP(=O)([O-])OCC[N+](C)(C)C [MILTEFOSINE] | > 25 µg/mL | 2.7 µg/mL (≈ 6.62 µM) | > 25 µg/mL |  |  |  | 9.2 µg/mL (≈ 22.6 µM) | 4.2 µg/mL (≈ 10.3 µM) |  |  |  | 2.9 µg/mL (≈ 7.12 µM) | 3.3 µg/mL (≈ 8.1 µM) | 2.1 µg/mL (≈ 5.15 µM) | 3.3 µg/mL (≈ 8.1 µM) | 2.5 µg/mL (≈ 6.13 µM) | 2.1 µg/mL (≈ 5.15 µM) | 2.5 µg/mL (≈ 6.13 µM) | 2.5 µg/mL (≈ 6.13 µM) | Activity (Candida albicans [12]): inactive; ED50 (Leishmania donovani): 7.72 mg/kg
C[C@@H]1[C@H](O)[C@@H](C)/C=C/C=C/C=C/C=C/C=C/C=C/C=C/[C@H](O[C@@H]2O[C@H](C)[C@@H](O)[C@H](N)[C@@H]2O)C[C@@H]2O[C@](O)(C[C@@H](O)C[C@@H](O)[C@H](O)CC[C@@H](O)C[C@@H](O)CC(=O)O[C@H]1C)C[C@H](O)[C@H]2C(=O)O [AMPHOTERICIN B] |  |  |  |  |  |  | 5 µg/mL (≈ 5.41 µM) | 1.5 µg/mL (≈ 1.62 µM) |  |  |  | 2.5 µg/mL (≈ 2.71 µM) | 1.3 µg/mL (≈ 1.41 µM) |  | 1.7 µg/mL (≈ 1.84 µM) | 1 µg/mL (≈ 1.08 µM) |  | 1.7 µg/mL (≈ 1.84 µM) | 0.9 µg/mL (≈ 0.974 µM) | 
CCCCCCCCCCCCCCOP(=O)([O-])OCC[N+](C)(C)Cc1ccccc1 | > 25 µg/mL | 10.8 µg/mL (≈ 23.7 µM) | > 25 µg/mL |  |  |  |  | 8.3 µg/mL (≈ 18.2 µM) |  |  |  | 10 µg/mL (≈ 21.9 µM) | 8.3 µg/mL (≈ 18.2 µM) | 3.3 µg/mL (≈ 7.24 µM) | 10 µg/mL (≈ 21.9 µM) | 8.3 µg/mL (≈ 18.2 µM) | 3.3 µg/mL (≈ 7.24 µM) | 10 µg/mL (≈ 21.9 µM) | 6.7 µg/mL (≈ 14.7 µM) | 
C=CC[N+](C)(C)CCOP(=O)([O-])OCCCCCCCCCCCCCCCC | 13.2 µg/mL (≈ 30.4 µM) | 4.1 µg/mL (≈ 9.46 µM) | > 25 µg/mL | inactive | inactive | inactive |  | 16.6 µg/mL (≈ 38.3 µM) | inactive | inactive | inactive |  | 16.6 µg/mL (≈ 38.3 µM) |  |  |  |  |  |  | Activity (Aspergillus fumigatus [19]): inactive; Activity (Aspergillus fumigatus [20]): inactive
CCCCCCCCCCCCCCCCOP(=O)([O-])OCC[N+](C)(C)C/C=C/c1ccccc1 | 19.6 µg/mL (≈ 38.5 µM) | 2.1 µg/mL (≈ 4.12 µM) | > 25 µg/mL | inactive |  | inactive | 5 µg/mL (≈ 9.81 µM) | 3.3 µg/mL (≈ 6.47 µM) | inactive | inactive |  | 2.5 µg/mL (≈ 4.9 µM) | 2.5 µg/mL (≈ 4.9 µM) |  | 3.3 µg/mL (≈ 6.47 µM) |  |  | 3.3 µg/mL (≈ 6.47 µM) |  | 
